Reference: ChEMBL document CHEMBL4052614, “Novel 3',5'-diprenylated chalcones inhibited the proliferation of cancer cells in vitro by inducing cell apoptosis and arresting cell cycle phase” (Eur J Med Chem, 2017)
Active and inactive are the calls of the source. The calls are words filed in the database; no cut-off is given here.

Tests used:
MDA-MB-231 [1] = assay: Growth inhibition of human MDA-MB-231 cells at 5 umol/L after 48 hrs by MTT assay relative to control; type: functional; details: MDA-MB-231, 48 h, read-out: GI
Procedure, shortened: (§1)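 Cells kept in DMEM/10% FBS at 37 °C, 5% CO2, seeded at 4×10^3–8×10^3 cells/well, 24 h attachment, then 48 h with compound at 5 µmol/L. MTT (5 mg/mL solution) added for 4 h at 37 °C, formazan taken up in DMSO, A490 read. Percent inhibition as mean ± SD of three independent experiments. Doxorubicin as positive control.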

K562 [2] = assay: Growth inhibition of human K562 cells at 5 umol/L after 48 hrs by MTT assay relative to control; type: functional; details: K562, 48 h, read-out: GI; procedure, shortened: as §1
HEL [3] = assay: Growth inhibition of HEL cells at 5 umol/L after 48 hrs by MTT assay relative to control; type: functional; details: Homo sapiens, read-out: GI; procedure, shortened: as §1
MDA-MB-231 [4] = assay: Cytotoxicity against human MDA-MB-231 cells after 48 hrs by MTT assay; type: functional, cell-based
Procedure, shortened: (§2)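 Cells kept in DMEM/10% FBS at 37 °C, 5% CO2, seeded at 4×10^3–8×10^3 cells/well and left 24 h to adhere. Exposed 48 h to a range of concentrations. MTT (5 mg/mL solution) added for 4 h at 37 °C, formazan dissolved in DMSO, absorbance read at 490 nm. IC50 derived from concentration–inhibition relation. Doxorubicin as positive control.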

HEL [5] = assay: Cytotoxicity against HEL cells after 48 hrs by MTT assay; type: functional, cell-based; details: Homo sapiens; procedure, shortened: as §2
MDA-MB-231 [6] = assay: Induction of morphological changes in human MDA-MB-231 cells assessed as increase in cell rounding at 5 umol/L after 48 hrs by inverted microscopic method; type: functional, cell-based
Procedure, shortened: (§3)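 Cells cultured in DMEM/10% FBS at 37 °C, 5% CO2. Exposed 48 h to 5 µmol/L compound alongside DMSO controls. Morphology (cell number, rounding, spacing, apoptotic bodies, spindle shape) observed under an inverted microscope with CCD camera.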

PC-3 [7] = assay: Induction of morphological changes in human PC3 cells assessed as increase in cell rounding at 5 umol/L after 48 hrs by inverted microscopic method; type: functional, cell-based
Procedure, shortened: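 PC3 cells were kept in DMEM with 10% FBS, penicillin and streptomycin at 37 °C under 5% CO2, and were passaged at least 3 times after thawing. Cells were seeded at 4 × 10^3 to 8 × 10^3 cells/well and left to adhere for 24 h. They were then exposed to 5 µmol/L compound for 48 h. Morphology was viewed by inverted microscope against DMSO-treated controls.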

PC-3 [8] = assay: Induction of apoptosis in human PC3 cells assessed as spindle like formation at 5 umol/L after 48 hrs by inverted microscopic method; type: functional, cell-based; procedure, shortened: as §3
PC-3 [9] = assay: Induction of apoptosis in human PC3 cells assessed as early apoptotic cells at 5 umol/L after 48 hrs by annexin V-FITC/propidium iodide staining based flow cytometry (reference value: 4%); type: functional
PC-3 [10] = assay: Induction of apoptosis in human PC3 cells assessed as late apoptotic cells at 5 umol/L after 48 hrs by annexin V-FITC/propidium iodide staining based flow cytometry (reference value: 4.7%); type: functional
K562 [11] = assay: Induction of apoptosis in human K562 cells assessed as viable cells at 5 umol/L after 48 hrs by annexin V-FITC/propidium iodide staining based flow cytometry (reference value: 92.6%); type: functional; details: K562, 48 h, read-out: Activity
HEL [12] = assay: Induction of apoptosis in HEL cells assessed as viable cells at 5 umol/L after 48 hrs by annexin V-FITC/propidium iodide staining based flow cytometry (reference value: 93.1 to 94%); type: functional; details: Homo sapiens, read-out: Activity
HEL [13] = assay: Induction of apoptosis in HEL cells assessed as necrotic cells at 5 umol/L after 48 hrs by annexin V-FITC/propidium iodide staining based flow cytometry (reference value: 0.3 to 1%); type: functional, Homo sapiens
PC-3 [14] = assay: Cell cycle arrest in human PC3 cells assessed as increase in G1 phase accumulation at 5 umol/L after 48 hrs by propidium iodide staining based flow cytometric method; type: functional
Procedure, shortened: (§4)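 Cells grown in DMEM with 10% FBS and penicillin/streptomycin at 37 °C, 5% CO2, and passaged at least 3 times after thawing. Treated 48 h at 5 µmol/L, DMSO-treated controls. Harvested by trypsin, PBS-washed, fixed in ice-cold ethanol, blocked 1 h at 4 °C in 5% BSA/PBS, RNase 1 µg/mL 30 min at 37 °C, PI 20 µg/mL final. Phase percentages read from PI histograms. Mean ± SD, three independent experiments.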

PC-3 [15] = assay: Cell cycle arrest in human PC3 cells assessed as decrease in S phase accumulation at 5 umol/L after 48 hrs by propidium iodide staining based flow cytometric method; type: functional; procedure, shortened: as §4
MDA-MB-231 [16] = assay: Cell cycle arrest in human MDA-MB-231 cells assessed as decrease in S phase accumulation at 5 umol/L after 48 hrs by propidium iodide staining based flow cytometric method; type: functional; procedure, shortened: as §4
K562 [17] = assay: Cell cycle arrest in human K562 cells assessed as decrease in G2 phase accumulation at 5 umol/L after 48 hrs by propidium iodide staining based flow cytometry; type: functional; procedure, shortened: as §4
HEL [18] = assay: Cell cycle arrest in HEL cells assessed as decrease in S phase accumulation at 5 umol/L after 48 hrs by propidium iodide staining based flow cytometry; type: functional; details: Homo sapiens; procedure, shortened: as §4
HEL [19] = assay: Induction of morphological changes in HEL cells assessed as reduction in cell number at 5 umol/L after 48 hrs by inverted fluorescence microscopic analysis; type: functional, cell-based; details: Homo sapiens; procedure, shortened: as §3
MDA-MB-231 [20] = assay: Induction of morphological changes in human MDA-MB-231 cells assessed as increase in intracellular space at 5 umol/L after 48 hrs by inverted microscopic method; type: functional, cell-based; procedure, shortened: as §3
MDA-MB-231 [21] = assay: Induction of apoptosis in human MDA-MB-231 cells assessed as effect on cell adherence at 5 umol/L after 48 hrs by inverted microscopic method; type: functional, cell-based; procedure, shortened: as §3
PC-3 [22] = assay: Induction of apoptosis in human PC3 cells assessed as effect on cell adherence at 5 umol/L after 48 hrs by inverted microscopic method; type: functional, cell-based; procedure, shortened: as §3
HEL [23] = assay: Potency index, ratio of compound effect to (E)-2-Hydroxy-4,4-dimethoxy-3,5-diprenylchalcone effect for growth inhibition of HEL cells; type: functional, Homo sapiens
MDA-MB-231 [24] = assay: Induction of morphological changes in human MDA-MB-231 cells assessed as reduction in number of apoptotic bodies at 5 umol/L after 48 hrs by inverted microscopic method

COc1c(CC=C(C)C)cc(C(=O)/C=C/c2cccnc2)c(O)c1CC=C(C)C
inhibition of growth at 5 µM (MDA-MB-231 [1]): 83.4% | inhibition of growth at 5 µM (K562 [2]): 86.2% | inhibition of growth at 5 µM (HEL [3]): 91.7% | Activity (MDA-MB-231 [4]): Dose-dependent effect | IC50 (MDA-MB-231 [4]; MDA-MB-231, 48 h): 3140 nM | Activity (HEL [5]): Dose-dependent effect | IC50 (HEL [5]): 1850 nM | Activity (MDA-MB-231 [6]): Active | Activity (PC-3 [7]): Active | Activity (PC-3 [8]): Active | Activity (PC-3 [9]): 1.8% | Activity (PC-3 [10]): 42.7% | viability at 5 µM (K562 [11]): 64% | viability at 5 µM (HEL [12]): 82.4% | Activity (HEL [13]): 4.9% | Activity (PC-3 [14]): Active | Activity (PC-3 [15]): Active | Activity (MDA-MB-231 [16]): Active | Activity (K562 [17]): Active | Activity (HEL [18]): Active | Activity (HEL [19]): Active | Activity (MDA-MB-231 [20]): Active | Activity (MDA-MB-231 [21]): Active | Activity (PC-3 [22]): Active | Ratio (HEL [23]): 3 - 4 | Activity (MDA-MB-231 [24]): Active
